DENV2 CPE: inhibitors of DENV2 cytopathic effect; DENV2-infected cells, cytopathic effect rescue, plate reader; CPE inhibition, % at 9.99 µM; hit rate 1.7% among 350,000; AID 651640; in the data active means CPE inhibition above about 20%, passing the limit was not always enough; tested in BHK-21 cells;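 further: 0% = median of neutral control wells and 100% = median of positive control wells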
MLL AF4-AF9 inh: inhibitors of human MLL-AF4/AF9 interaction | P42568 | hit rate 0.47% among 350,000 | AlphaScreen, biotin-AF4 peptide binding to FLAG-AF9 | AID 651704 | inhibition, % at 10 µM;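 active means every replicate reaching a set inhibition limit, whatever the replicate mean, cut at about 25% in these data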;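 further: 0% = plate neutral control median and 100% = total signal loss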
S100A4 inh HTS: blocks human S100A4 binding to myosin IIA peptide | inhibition, % at 10.7 µM | hit rate 0.14% among 360,000 | AID 652163 | S100A4/TAMRA-MyoIIA peptide fluorescence polarization;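 active means mean inhibition of at least 70% across replicates, with every replicate also reaching that level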
Target sequence (P26447 whole entry, looked up): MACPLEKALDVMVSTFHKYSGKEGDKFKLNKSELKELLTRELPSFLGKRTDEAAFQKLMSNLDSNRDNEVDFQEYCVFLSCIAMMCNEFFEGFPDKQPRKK
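Material: S100A4 monomer (human). Medium: Calcium-containing HEPES buffer, pH 7.2. Probe or stimulus: labelled myosin peptide probe, 5 nM. Compound dosing: one concentration per compound. Timing: polarization read 5 min after assay mix addition, stable 5–60 min. Benchmarks: DMSO as neutral control, TFP as positive control.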
CaV13 FRET inh: Disruptors of the CACNA1D IQ motif to Ca2+-dependent inactivation inhibitor domain association, primary screening, Förster resonance energy transfer in intact living …; hit rate 0.098% among 340,000; HEK cells, CFP/YFP FRET ICDI-IQ, plate reader, 10 min; percent FRET-ratio fall versus neutral wells; inhibition, % at 12.3 µM; AID 743397;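 active means mean replicate inhibition of at least 30% and at least 1% of replicates passing that level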;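 further: 0% = median of the neutral control wells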
SIRT5 inh: inhibitors of human sirtuin-5 desuccinylase | AID 652115 | hit rate 1.1% among 330,000 | inhibition, % at 15 µM | Purified SirT5, succinyl-peptide AMC, trypsin-coupled fluorescence; in the data active means inhibition above about 15%
Target sequence (Q9NXA8 whole entry, looked up): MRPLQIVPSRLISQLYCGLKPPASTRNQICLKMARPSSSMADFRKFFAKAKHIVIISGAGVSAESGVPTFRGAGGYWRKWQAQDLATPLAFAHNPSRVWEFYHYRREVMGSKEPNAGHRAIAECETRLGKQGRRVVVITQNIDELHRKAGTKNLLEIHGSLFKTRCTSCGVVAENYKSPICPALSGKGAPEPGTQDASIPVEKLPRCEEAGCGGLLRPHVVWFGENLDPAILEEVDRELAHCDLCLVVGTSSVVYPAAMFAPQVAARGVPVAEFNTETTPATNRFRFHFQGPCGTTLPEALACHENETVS
* = called active by the depositor; ? = inconclusive; · = no result shown. An excerpt weighted towards active compounds, which were near 2.7% of everything screened.

SMILES | DENV2 CPE | MLL AF4-AF9 inh | S100A4 inh HTS | CaV13 FRET inh | SIRT5 inh
COc1ccc(NC(=O)Nc2ccc3c(c2)C(=O)N([C@H](C)CO)C[C@H](C)[C@H](CN(C)Cc2ccccc2)OCCCC[C@@H](C)O3)cc1 | 26* | -2 | 26 | · | 7
C[C@H]1CN([C@@H](C)CO)C(=O)Cc2cc(NC(=O)CCCCCC(=O)Nc3ccccc3N)ccc2O[C@H]1CN(C)Cc1ccc(Oc2ccccc2)cc1 | ? | 3 | 7 | · | 20*
O=C(CNC1CCCC1)Nc1ccc(N2CCCCCC2)cc1 | 0 | 44* | -13 | -4 | 2
CN(C)C(=O)c1cccc(-c2ccccc2[C@H]2[C@@H](C#N)N(C(=O)C3CC3)[C@H]2CO)c1 | 43* | 2 | 10 | · | 0
C[C@H]1CN([C@@H](C)CO)C(=O)Cc2cc(NS(=O)(=O)c3ccccc3)ccc2O[C@H]1CN(C)Cc1ccc(-c2ccccc2)cc1 | ? | 0 | 7 | · | 9
CSc1ccccc1NC(=O)COC(=O)CCC(=O)c1ccc(F)cc1 | 7 | -4 | 6 | -7 | 20*
C[C@H](CO)N1C[C@H](C)[C@@H](CN(C)C(=O)Nc2cccc3ccccc23)Oc2c(cccc2N(C)C)C1=O | 21* | -2 | -9 | · | -1
O=C(NCC(c1ccco1)N1CCN(c2ccccc2F)CC1)C1CCCCC1 (configuration not stated) | -6 | 1 | 8 | -1 | 20*
Cc1cccc(Oc2ccc(Cl)cc2N)c1 | 7 | 1 | -1 | -7 | 112*
C[C@@H]1CN([C@@H](C)CO)C(=O)Cc2cc(NS(=O)(=O)c3cccs3)ccc2O[C@H]1CN(C)S(=O)(=O)c1ccccc1 | 78* | 0 | 6 | · | 1
C[C@@H]1CN([C@H](C)CO)C(=O)Cc2cc(NC(=O)c3ccncc3)ccc2O[C@H]1CN(C)Cc1ccc(C(=O)Nc2ccccc2N)cc1 | -2 | -2 | 0 | · | ·
COCCNC(=O)C[C@@H]1CC[C@H]2[C@@H](COc3ccc(NC(=O)Cc4ccccc4)cc3C(=O)N2C)O1 | -5 | -1 | 7 | · | -1
CCOC(=O)N1CCN(Cc2ccc(O)c3ncccc23)CC1 | 1 | 19 | -6 | -6 | -2
CN1CCN(C(=O)C[C@H]2C[C@@H]3c4cc(NC(=O)c5ccc6c(c5)OCO6)ccc4O[C@@H]3[C@H](CO)O2)CC1 | 7 | -1 | 5 | · | 0
CC(C)NC(=O)Nc1ccc2c(c1)CC(=O)N([C@H](C)CO)C[C@H](C)[C@H](CN(C)Cc1ccc(-c3ccccc3)cc1)O2 | 28* | 3 | -2 | · | 4
O=C(N[C@@H]1CC[C@@H](CCn2cc(C3(O)CCCC3)nn2)O[C@@H]1CO)c1ccccc1F | 5 | 0 | 8 | · | -3
COc1ccc(S(=O)(=O)Nc2ccc3c(c2)C(=O)N([C@@H](C)CO)C[C@@H](C)[C@H](CN(C)S(=O)(=O)c2ccc(F)cc2)O3)cc1 | -2 | 2 | 10 | · | -1
C[C@@H]1CN([C@@H](C)CO)C(=O)c2cccc(NC(=O)CCCCCC(=O)Nc3ccccc3N)c2O[C@H]1CN(C)C(=O)Nc1ccc(F)cc1 | 49* | 0 | 7 | · | -1
O=C(C[C@H]1CC[C@@H]2[C@H](COC[C@H](O)CN2Cc2ccc(Oc3ccccc3)cc2)O1)N1CCc2ccccc2C1 | -3 | 4 | -5 | · | 18*
C[C@H]1CN([C@@H](C)CO)C(=O)c2cc(C#CCN(C)C)cnc2O[C@@H]1CN(C)C(=O)Nc1cc(F)ccc1F | 3 | 1 | 10 | · | 9
CC(C)NC(=O)NNC(=O)c1nn(-c2ccc(F)cc2)ccc1=O | 11 | -3 | 0 | -4 | 22*
CCc1cc(=O)oc2cc(OCC(=O)NC3CC(C)(C)NC(C)(C)C3)ccc12 | 36* | 0 | 2 | -4 | -2
CN1c2ccc(-c3ccccc3)cc2[C@@H]2[C@@H](CCN2S(=O)(=O)c2ccccc2F)[C@H]1CO | -7 | -2 | -2 | · | 3
C[C@@H]1CCCCO[C@H](CN(C)C(=O)Cc2ccccc2)[C@H](C)CN([C@@H](C)CO)C(=O)c2cc(NC(=O)C3CCCCC3)ccc2O1 | 3 | · | · | · | ·
COc1ccc2c3c(n(C)c2c1)[C@@H](CO)N(Cc1ccc(F)cc1)CC31CN(CC2CCOCC2)C1 | 99* | 17 | · | · | ·
